In brackets after ≈: the same amount, converted by molar mass.

Holding throughout (type): functional
Assay [1] has as its system Penicillium italicum. Briefly: Antifungal activity against Penicillium italicum at 100 ug after 24 to 48 hrs by diffusion agar technique. Particulars: read-out: IZ. The gist of the method:
(§1)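 Fungal isolates (RCMB collection) are seeded into malt extract agar (pH 5.4) and tested by hole-plate diffusion. Each 1 cm well receives 100 μL of a 5 mg/ml DMSO solution, with DMSO as control. Plates sit 1 h at 4 °C, then incubate at 28 °C. Zone diameter is measured after 24-48 h. Terbinafin is the standard.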

Assay [2] concerns Aspergillus niger. Kind of assay: Antifungal activity against Aspergillus niger at 100 ug after 24 to 48 hrs by diffusion agar technique. Particulars: read-out: IZ. The gist of the method:
as §1

Assay [3] relates to Staphylococcus aureus. Briefly: Antibacterial activity against Staphylococcus aureus at 100 ug after 24 to 48 hrs by diffusion agar technique. Particulars: read-out: IZ. The method, boiled down: (§2)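 Hole-plate agar diffusion on nutrient agar (pH 6.2) seeded with the bacterial isolate (RCMB collection). 1 cm wells hold 100 μL of compound at 5 mg/ml in DMSO; DMSO-filled wells serve as controls. Plates are held 1 h at 4 °C, then incubated at 37 °C. Inhibition zone diameter is read after 24-48 h. Amoxicilline is the reference.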

Assay [4] has as its system Bacillus subtilis. Briefly: Antibacterial activity against Bacillus subtilis at 100 ug after 24 to 48 hrs by diffusion agar technique. Particulars: read-out: IZ. The gist of the method:
as §2

The subject of assay [5] is Aspergillus fumigatus. Kind of assay: Antifungal activity against Aspergillus fumigatus at 100 ug after 24 to 48 hrs by diffusion agar technique. Particulars: read-out: IZ. The gist of the method: as §1
The test system of assay [6] is Candida albicans. Briefly: Antifungal activity against Candida albicans at 100 ug after 24 to 48 hrs by diffusion agar technique. Particulars: read-out: IZ. The gist of the method:
as §1

Assay [7] deals with Aspergillus niger. Briefly: Antimicrobial activity against Aspergillus niger by serial dilution technique.
Assay [8] deals with Syncephalastrum racemosum. Briefly: Antifungal activity against Syncephalastrum racemosum at 100 ug after 24 to 48 hrs by diffusion agar technique. Particulars: read-out: IZ. The gist of the method: as §1
For assay [9], the system named is Escherichia coli. Briefly: Antibacterial activity against Escherichia coli at 100 ug after 24 to 48 hrs by diffusion agar technique. Particulars: read-out: IZ. The method, boiled down: as §2
For assay [10], the system named is Bacillus subtilis. Kind of assay: Antimicrobial activity against Bacillus subtilis by serial dilution technique.
Assay [11] concerns Candida albicans. Kind of assay: Antimicrobial activity against Candida albicans by serial dilution technique.
The test system of assay [12] is Staphylococcus aureus. Briefly: Antimicrobial activity against Staphylococcus aureus by serial dilution technique.
Assay [13] concerns Pseudomonas aeruginosa. Kind of assay: Antibacterial activity against Pseudomonas aeruginosa at 100 ug after 24 to 48 hrs by diffusion agar technique. Particulars: read-out: IZ. The gist of the method:
as §2

The subject of assay [14] is Aspergillus fumigatus. Briefly: Antimicrobial activity against Aspergillus fumigatus by serial dilution technique.
Assay [15] relates to Syncephalastrum racemosum. Briefly: Antimicrobial activity against Syncephalastrum racemosum by serial dilution technique.
The subject of assay [16] is Penicillium italicum. Kind of assay: Antimicrobial activity against Penicillium italicum by serial dilution technique.

In the case of `CCO/C=C(\C#N)C(=O)c1oc2ccccc2c1C`, the zone of inhibition at 100 µg/disc in assay [1] is 10 mm; in assay [2], 18 mm; in assay [3] it was 13 mm; in assay [4], 7 mm; in assay [5], 19 mm; in assay [6] it was 10 mm. The zone of inhibition at 100 µg/disc in assay [8] was 22 mm. The molecule further yielded an MIC in [7] of 250 µg/mL (≈ 979 µM).

For `Cc1c(-c2cc(N)n(-c3ccccc3)n2)oc2ccccc12`, the zone of inhibition at 100 µg/disc is 5 mm in assay [9]; 7 mm in [2]; 4 mm in assay [3]; 25 mm in assay [4]; 10 mm in [5]; 9 mm in assay [6]. For the same molecule, the MIC in assay [10] came out at 250 µg/mL (≈ 864 µM).

As to `Cc1c(C(=O)/C(C#N)=N/Nc2ccc(Cl)cc2)oc2ccccc12`, the zone of inhibition at 100 µg/disc was 5 mm in [3] and 16 mm in assay [6]. In addition, the MIC in assay [11] was 250 µg/mL (≈ 740 µM).

Regarding `Cc1c(C(=O)NN/C=C(\NNC(=O)c2oc3ccccc3c2C)c2ccccc2)oc2ccccc12`, the zone of inhibition at 100 µg/disc was determined as 5 mm in assay [9], 15 mm in assay [3], 14 mm in assay [4] and 6 mm in assay [13]. In assay [12], this molecule showed an MIC of 500 µg/mL (≈ 1040 µM).

For the molecule `Cc1c(C(=O)NN/C=C(\NNC(=O)c2oc3ccccc3c2C)c2ccc(Cl)cc2)oc2ccccc12`, the zone of inhibition at 100 µg/disc stood at 3 mm in assay [9]; 5 mm in assay [2]; 4 mm in assay [3]; 4 mm in assay [4]; 10 mm in [5]; 6 mm in assay [8]. In assay [14], this molecule returned a minimal inhibitory concentration (MIC) of 500 µg/mL (≈ 971 µM).

`Cc1c(C(=O)/C(C#N)=N/O)oc2ccccc12`: the zone of inhibition at 100 µg/disc in assay [9] stood at 8 mm; in assay [2], 12 mm; in assay [3], 15 mm; in assay [4], 20 mm; in [5], 8 mm; in [6] it was 18 mm. For the same molecule, in assay [10], the MIC stood at 125 µg/mL (≈ 548 µM).

For `Cc1ccc(N/N=C(\C#N)C(=O)c2oc3ccccc3c2C)cc1`, the zone of inhibition at 100 µg/disc in assay [3] was determined as 4 mm; in assay [4], 6 mm; in assay [5] it was 12 mm; in [6] it was 20 mm. The molecule further registered an MIC in [11] of 50 µg/mL (≈ 158 µM).

As to `Cc1c(-c2n[nH]cc2C#N)oc2ccccc12`, the zone of inhibition at 100 µg/disc in [2] came to 6 mm; in assay [3], 10 mm; in [4], 18 mm; in assay [5] it was 20 mm; in assay [6] it was 12 mm; in [8] it was 30 mm. Moreover, the MIC in assay [15] was 50 µg/mL (≈ 224 µM).

Turning to `Cc1c(C(=O)NNC(=O)c2oc3ccccc3c2C)oc2ccccc12`, the zone of inhibition at 100 µg/disc in assay [1] is 12 mm; in assay [2], 13 mm; in assay [3], 3 mm; in assay [4], 12 mm; in [5], 4 mm; in [6] it was 6 mm. Further, in [8], the zone of inhibition at 100 µg/disc worked out at 18 mm. Also, the minimal inhibitory concentration (MIC) in assay [15] and in assay [16] was 50 µg/mL (≈ 144 µM) throughout.

For the molecule `Cc1c(C(=O)Nc2ccccc2C(=O)O)oc2ccccc12`, the zone of inhibition at 100 µg/disc in assay [1] came to 13 mm; in [3] it was 3 mm; in assay [4], 12 mm; in assay [8] it was 22 mm. In assay [15], this molecule displayed an MIC of 250 µg/mL (≈ 847 µM).

For `Cc1c(-c2nc3ccccc3c(=O)o2)oc2ccccc12`, the zone of inhibition at 100 µg/disc came to 6 mm in assay [1]; 5 mm in assay [2]; 4 mm in [3]; 8 mm in assay [4]; 8 mm in [5]; 8 mm in [13]. Moreover, the zone of inhibition at 100 µg/disc came out at 7 mm in [6] and 18 mm in assay [8]. Also, in assay [15], the minimum inhibitory concentration (MIC) turned out to be 250 µg/mL (≈ 902 µM).

Consider `CC1(C)S[C@@H]2[C@H](NC(=O)[C@H](N)c3ccc(O)cc3)C(=O)N2[C@H]1C(=O)O` [AMOXICILLIN], for which the zone of inhibition at 100 µg/disc in [9] is 30 mm; in assay [3], 30 mm; in [4], 25 mm; in [13], 20 mm.

Consider `CN(C/C=C/C#CC(C)(C)C)Cc1cccc2ccccc12` [TERBINAFINE], for which the zone of inhibition at 100 µg/disc in [1] came to 20 mm; in [2], 25 mm; in assay [5], 30 mm; in assay [6], 30 mm; in assay [8], 35 mm.

By MIC is commonly meant the lowest concentration that inhibits growth of the organism. Higher therefore signals weaker potency.

For the origin of these results see ChEMBL document CHEMBL1153755, “Convenient synthesis and antimicrobial evaluation of some novel 2-substituted-3-methylbenzofuran derivatives” (2009).
